Experimental data: ChEMBL document CHEMBL4011649 (J Med Chem, 2017)
The source made the active and inactive calls. The calls are words filed in the database; no cut-off is given here.

What was measured:
[1] = target: T1, 5-hydroxytryptamine receptor 2C (Homo sapiens) (UniProt P28335); experiment: Agonist activity at human 5-HT2C-INI receptor isoform expressed in Flp-IN HEK293 cells assessed as induction of Gq-mediated calcium flux up to 10 uM measured every second for 5 mins by Fluo-4 dye based FLIPR assay; format: functional, cell-based
T1 sequence (whole entry): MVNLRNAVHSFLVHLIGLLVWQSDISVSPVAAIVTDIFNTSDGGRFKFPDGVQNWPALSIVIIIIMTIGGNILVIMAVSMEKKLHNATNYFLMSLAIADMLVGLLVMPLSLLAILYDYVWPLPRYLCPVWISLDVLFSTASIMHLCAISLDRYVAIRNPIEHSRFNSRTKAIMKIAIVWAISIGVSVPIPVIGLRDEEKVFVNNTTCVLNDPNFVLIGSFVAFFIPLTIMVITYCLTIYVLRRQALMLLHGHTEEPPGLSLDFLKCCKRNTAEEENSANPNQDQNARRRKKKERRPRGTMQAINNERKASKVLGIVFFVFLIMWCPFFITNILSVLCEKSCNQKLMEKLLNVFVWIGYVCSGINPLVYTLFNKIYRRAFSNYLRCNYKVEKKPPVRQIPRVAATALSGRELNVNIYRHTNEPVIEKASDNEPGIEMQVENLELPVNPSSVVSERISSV

[2] = target: T2, 5-hydroxytryptamine receptor 2B (Homo sapiens, UniProt P41595); experiment: Agonist activity at human 5-HT2B receptor expressed in Flp-IN HEK293 cells assessed as induction of calcium flux up to 10 uM measured every second for 5 mins by Fluo-4 dye based FLIPR assay; format: cell-based; settings: hek293, 5 min
[3] = target: T3, 5-hydroxytryptamine receptor 2A (Homo sapiens, UniProt P28223); experiment: Agonist activity at human 5-HT2A receptor expressed in Flp-IN HEK293 cells assessed as induction of calcium flux up to 10 uM measured every second for 5 mins by Fluo-4 dye based FLIPR assay; format: cell-based; settings: hek293, 5 min
[4] = target: T4, 5-hydroxytryptamine receptor 2C (Homo sapiens, UniProt P28335); experiment: Agonist activity at human 5-HT2C-INI receptor isoform expressed in Flp-IN HEK293 cells assessed as induction of Gq-mediated calcium flux measured every second for 5 mins by Fluo-4 dye based FLIPR assay; format: functional, cell-based
T4 sequence (P28335 whole entry): T1 sequence (whole entry)

[5] = target: T2, 5-hydroxytryptamine receptor 2B; experiment: Agonist activity at human 5-HT2B receptor expressed in Flp-IN HEK293 cells assessed as induction of calcium flux measured every second for 5 mins by Fluo-4 dye based FLIPR assay; format: cell-based
[6] = target: T3, 5-hydroxytryptamine receptor 2A; experiment: Agonist activity at human 5-HT2A receptor expressed in Flp-IN HEK293 cells assessed as induction of calcium flux measured every second for 5 mins by Fluo-4 dye based FLIPR assay; format: cell-based
[7] = target: T4, 5-hydroxytryptamine receptor 2C; experiment: Agonist activity at tTA containing TEV cleavage site-fused 5-HT2C-INI receptor isoform (unknown origin) expressed in TEV-fused beta-arrestin2 expressing HEK cells assessed as induction of beta-arrestin2 recruitment after 20 hrs by Tango assay; format: cell-based
[8] = target: T1, 5-hydroxytryptamine receptor 2C (Homo sapiens); experiment: Ratio of Emax to EC50 for human 5-HT2C-INI receptor isoform expressed in Flp-IN HEK293 cells; format: cell-based
[9] = target: T1, 5-hydroxytryptamine receptor 2C (Homo sapiens); experiment: Ratio of Emax to EC50 for tTA containing TEV cleavage site-fused 5-HT2C-INI receptor isoform (unknown origin) expressed in TEV-fused beta-arrestin2 expressing HEK cells assessed as induction of beta-arrestin2 recruitment activity; format: cell-based
[10] = target: T1, 5-hydroxytryptamine receptor 2C (Homo sapiens); experiment: Agonist activity at human 5-HT2C-INI receptor isoform expressed in Flp-IN HEK293 cells assessed as induction of Gq-mediated calcium flux measured every second for 5 mins by Fluo-4 dye based FLIPR assay relative to serotonin; format: functional, cell-based
5-HT2B receptor = 5-HT2B receptor (Homo sapiens, UniProt P41595); experiment: Agonist activity at human 5-HT2B receptor expressed in Flp-IN HEK293 cells assessed as induction of calcium flux measured every second for 5 mins by Fluo-4 dye based FLIPR assay relative to serotonin; format: cell-based; settings: Flp-IN HEK293 cells expressing human 5-HT2B receptor
5-HT2A receptor = 5-HT2A receptor (Homo sapiens, UniProt P28223); experiment: Agonist activity at human 5-HT2A receptor expressed in Flp-IN HEK293 cells assessed as induction of calcium flux measured every second for 5 mins by Fluo-4 dye based FLIPR assay relative to serotonin; format: cell-based; settings: Flp-IN HEK293 cells expressing human 5-HT2A receptor
[11] = target: T1, 5-hydroxytryptamine receptor 2C (Homo sapiens); experiment: Agonist activity at tTA containing TEV cleavage site-fused 5-HT2C-INI receptor isoform (unknown origin) expressed in TEV-fused beta-arrestin2 expressing HEK cells assessed as induction of beta-arrestin2 recruitment after 20 hrs by Tango assay relative to serotonin; format: cell-based
Procedure, shortened: (§1)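 HTLA cells (HEK cells with TEV-fused β-arrestin-2 and tTA-driven luciferase) transfected with tTA-fused 5-HT2C-INI receptor carrying a TEV site. Luminescence read after 20 min lysis at room temperature. Normalized to % 5-HT and fitted sigmoidally. NA means no activity up to 10 μM. Mean of n = 3.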

[12] = target: T1, 5-hydroxytryptamine receptor 2C (Homo sapiens); experiment: Agonist activity at tTA containing TEV cleavage site-fused 5-HT2C-INI receptor isoform (unknown origin) expressed in TEV-fused beta-arrestin2 expressing HEK cells assessed as induction of beta-arrestin2 recruitment up to 10 uM after 20 hrs by Tango assay; format: cell-based; procedure, shortened: as §1

Chain of 5-HT2B receptor (P41595 whole entry): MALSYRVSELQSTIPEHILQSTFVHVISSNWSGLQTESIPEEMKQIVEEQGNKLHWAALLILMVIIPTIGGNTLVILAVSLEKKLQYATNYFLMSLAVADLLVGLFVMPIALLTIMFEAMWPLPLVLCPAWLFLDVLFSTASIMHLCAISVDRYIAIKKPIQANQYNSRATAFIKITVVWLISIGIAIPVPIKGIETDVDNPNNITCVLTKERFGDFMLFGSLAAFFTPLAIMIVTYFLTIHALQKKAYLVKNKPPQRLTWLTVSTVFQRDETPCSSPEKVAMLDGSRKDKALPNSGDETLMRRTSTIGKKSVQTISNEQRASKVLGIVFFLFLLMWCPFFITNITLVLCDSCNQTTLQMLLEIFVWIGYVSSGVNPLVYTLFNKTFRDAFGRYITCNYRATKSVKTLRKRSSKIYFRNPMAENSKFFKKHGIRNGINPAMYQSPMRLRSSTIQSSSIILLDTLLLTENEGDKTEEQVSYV
T2 sequence (P41595 whole entry): as above
T3 sequence (P28223 whole entry, canonical isoform): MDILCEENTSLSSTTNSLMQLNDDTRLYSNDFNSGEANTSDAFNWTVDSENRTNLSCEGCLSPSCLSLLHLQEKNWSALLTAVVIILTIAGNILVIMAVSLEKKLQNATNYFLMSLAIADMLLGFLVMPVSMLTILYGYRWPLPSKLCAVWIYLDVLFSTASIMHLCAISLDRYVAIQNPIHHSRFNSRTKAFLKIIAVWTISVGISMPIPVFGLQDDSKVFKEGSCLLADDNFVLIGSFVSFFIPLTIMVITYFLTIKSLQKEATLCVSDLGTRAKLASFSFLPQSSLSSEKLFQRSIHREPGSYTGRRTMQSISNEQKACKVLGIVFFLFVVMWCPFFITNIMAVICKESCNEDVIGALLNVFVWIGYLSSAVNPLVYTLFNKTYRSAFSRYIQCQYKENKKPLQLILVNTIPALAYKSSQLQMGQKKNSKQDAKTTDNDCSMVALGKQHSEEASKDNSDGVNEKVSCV
Chain of 5-HT2A receptor (P28223 whole entry, the tested form may be a part, canonical isoform): as the sequence (P28223 whole entry, canonical isoform) above

Activity [1]	Activity [3]	SMILES	Activity [2]	EC50 ([4]; read-out: EC50) [µM]	EC50 ([4]; read-out: pEC50 (converted)) [µM]	EC50 [5] [µM]	EC50 [6] [µM]	EC50 [7] [µM]	log(ratio) [8]	log(ratio) [9]	Emax [10] [%]	Emax at 5 min (5-HT2B receptor) [%]	Emax at 5 min (5-HT2A receptor) [%]	Emax [11] [%]	Activity [12]
inactive	Not Active	COc1ccc(F)cc1C1CC1CNCc1cccc2cc[nH]c12.Cl (racemic)	Not Active	–	–	–	–	–	–	–	–	–	–	–	–
–	–	C=CCOc1ccc(F)cc1[C@H]1C[C@@H]1CNCc1ccccc1OC	–	0.0092	0.00891	0.113	0.028	0.0227	8.02	7.39	97	28	80	56	–
–	–	COc1ccc(F)cc1C1CC1CNCc1sccc1OC.Cl (racemic)	Not Active	0.121	–	–	0.148	–	–	–	66	–	102	–	–
–	–	COc1ccccc1C(C)NCC1CC1c1cc(F)ccc1OC.Cl (racemic)	Not Active	2.55	–	–	0.238	–	–	–	81	–	106	–	–
–	–	COc1ccc(F)cc1C1CC1CNC1CC1 (racemic)	–	0.399	–	0.641	1.09	–	–	–	70	14	69	–	–
–	–	COc1ccccc1CN(C)CC1CC1c1cc(F)ccc1OC.Cl (racemic)	Not Active	0.67	–	–	2.54	–	–	–	49	–	24	–	–
–	–	COc1ccc(F)cc1[C@@H]1C[C@H]1CNCc1cccs1.Cl	Not Active	0.308	–	–	0.674	–	–	–	81	–	59	–	–
–	–	COc1ccc(F)cc1[C@H]1C[C@@H]1CNCc1ccccc1F.Cl	Not Active	0.502	–	–	1.88	–	–	–	78	–	63	–	–
–	–	COc1ccc(F)cc1[C@@H]1C[C@H]1CNCc1ccccc1Cl.Cl	Not Active	1.86	–	–	2.99	–	–	–	72	–	–	–	–
–	–	COc1ccc(F)cc1C1CC1CNC1(c2ccccc2OC)CC1.Cl (racemic)	Not Active	0.874	–	–	0.655	–	–	–	77	–	102	–	–
–	–	C=CCOc1ccc(F)cc1[C@H]1C[C@@H]1CNC.Cl	Not Active	0.013	–	–	0.284	–	–	–	15	–	19	–	–
–	–	COc1ccccc1CNC[C@H]1C[C@@H]1c1cc(F)ccc1OCCF	–	–	–	–	–	–	–	–	93	22	78	54	–
–	–	COc1ccc(F)cc1[C@H]1C[C@@H]1CNCc1cccs1.Cl	Not Active	0.12	–	–	0.438	–	6.7	–	60	–	34	–	inactive
–	–	COc1cccc(CNC[C@H]2C[C@@H]2c2cc(F)ccc2OC)c1.Cl	Not Active	0.231	–	–	3.7	–	–	–	83	–	70	–	–
–	–	CNC[C@H]1C[C@@H]1c1cc(F)ccc1OC	–	0.023	–	0.089	0.271	–	7.49	–	71	54	79	–	inactive
–	–	COc1ccccc1CNC[C@@H]1C[C@H]1c1cc(F)ccc1OC	–	–	–	0.57	–	–	–	–	104	72	94	–	–
–	–	COc1ccc(F)cc1C1CC1CNCc1ccccc1C(N)=O (racemic)	–	0.409	–	0.335	1.31	–	–	–	31	82	67	–	–
